The source made the active and inactive calls. The calls are words filed in the database; no cut-off is given here.

The results in this text go back to ChEMBL document CHEMBL2057189, “Functional characterization of recombinant hyoscyamine 6β-hydroxylase from Atropa belladonna” (Bioorg Med Chem, 2012).

Assay [1] deals with Atropa belladonna. Kind of assay: Activity at Atropa belladonna recombinant hycosamine 6beta-hydroxylase expressed in Escherichia coli assessed as hydroxylated product formation at 0.2 mM after 1 hr by ESI-MS analysis. The gist of the method:
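Ni-NTA-purified His-tagged AbH6H, E. coli-expressed. Analogue at 0.2 mM final replaced (−)-hyoscyamine in 50 mM Tris/HCl pH 7.6 with 0.4 mM FeSO4, 4 mM sodium ascorbate, 1 mM 2-oxoglutaric acid and 2 mg/mL catalase at 34 °C. The reaction was quenched with saturated Na2CO3 (pH ~9.5) and extracted with EtOAc. Conversion to products was checked by ESI-MS.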

The subject of assay [2] is Atropa belladonna. Kind of assay: Inhibition of Atropa belladonna recombinant hycosamine 6beta-hydroxylase expressed in Escherichia coli using hyoscyamine as substrate assessed as inhibition of hydroxylated product formation at 0.1 mM after 1 hr by HPLC analysis. A digest of the protocol: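 Purified AbH6H was assayed in 50 mM Tris/HCl pH 7.6 with 0.4 mM FeSO4, 4 mM ascorbate, 1 mM 2-oxoglutarate, 2 mg/mL catalase and 0.2 mM (−)-hyoscyamine, plus 0.1 mM analogue, at 34 °C. After Na2CO3 quench and EtOAc extraction, 6β-hydroxyhyoscyamine was quantified by C18 HPLC (UV 210 nm, water/H3PO4–MeOH gradient). Inhibition was scored as reduced product formation.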

The subject of assay [3] is Atropa belladonna. In words: Activity at Atropa belladonna recombinant hycosamine 6beta-hydroxylase epoxidase activity expressed in Escherichia coli assessed as scopolamine formation at 0.2 mM after 1 hr by ESI-MS analysis. A digest of the protocol: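 C-terminally His6-tagged A. belladonna H6H expressed in E. coli JM109 and Ni-NTA purified. Substrate (0.2 mM final) incubated at 34 °C in 50 mM Tris/HCl pH 7.6 with 0.4 mM FeSO4, 4 mM sodium ascorbate, 1 mM 2-oxoglutarate and 2 mg/mL catalase. Quenched with saturated Na2CO3 to pH ~9.5 and extracted with EtOAc. Products detected by ESI-MS.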

In the case of `CN(C)c1ccc(CC(=O)O[C@H]2C[C@H]3CC[C@@H](C2)N3C)cc1`, in assay [1], the outcome was Active.
For the compound `CN1CCC(OC(=O)Cc2ccccc2)CC1`, the outcome in assay [1] was inactive. In assay [2], the inhibition result was “inactive”.
As for `CN1[C@@H]2C=C[C@H]1C[C@@H](OC(=O)[C@H](CO)c1ccccc1)C2`, the result in assay [1] and in assay [3] was Active.
Turning to `CN1C2CC[C@@H]1C[C@H](OC(=O)CCc1ccccc1)C2` (single isomer, unassigned), the outcome in assay [1] was inactive. Moreover, in assay [2], the inhibition result is “inactive”.
With `CN1C2CC[C@@H]1C[C@H](OC(=O)c1ccccc1)C2` (single isomer, unassigned), in assay [1], the outcome was Active.
Turning to `C[N+]1(C)C2C[C@H](OC(=O)[C@H](CO)c3ccccc3)C[C@@H]1[C@H]1OC21` (single isomer, unassigned), in assay [1], the outcome was inactive. Also, the inhibition in assay [2] worked out at 7%.
As for `O=C(Cc1ccccc1)O[C@@H]1CC2CC[C@H](C1)O2` (single isomer, unassigned), the result in assay [1] was inactive. The inhibition result in assay [2] was “inactive”.

The term inhibition denotes the drop in the measured response relative to a control, in per cent.
